Activity calls are given as the source filed them. No cut-off for these calls is given here.
Key:
[1] = AUC(0 to t) in Beagle dog at 3 mg/kg, po measured up to 24 hrs by LC-MS/MS analysis; assay type: ADME, organism-based, Canis lupus familiaris; design: time < 24 hrs, dose 3 mg/kg, route po; conditions: in vivo
Procedure, shortened: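 Male Beagle dogs dosed orally at 3 mg/kg in 90% PEG400 + 10% Cremophor.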

VCaP [2] = assay: Induction of androgen receptor degradation in human VCaP cells at 100 nM pretreated with thalidomide for 2 hrs followed by compound addition and 3 hrs by Western blot analysis; assay type: functional, cell-based; conditions: time 5.0 hrs
Procedure, shortened: (§1)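 LNCaP or VCaP cells pretreated 2 h with DMSO, ARi-12 (10 μM), thalidomide (10 μM), MG-132 (3 μM) or MLN4924 (0.5 μM), then given degrader at 100 nM for 3 h. AR measured by Western blot with GAPDH as loading control.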

[3] = Metabolic stability in human hepatocytes assessed as half life at 1 uM measured upto 120 mins in presence of NADPH by LC-MS/MS analysis; assay type: ADME, cell-based, Hepatocyte; conditions: 2 h
Mus musculus = assay: In vivo induction of androgen receptor degradation in human VCaP cells xenografted in CB17 SCID mouse assessed as reduction in FKBP5 mRNA level at 12.5 mg/kg, po measured after 6 to 24 hrs by qRT-PCR analysis; assay type: functional, organism-based; conditions: time 6-24 hrs
[4] = Toxicity in CB17 SCID mouse assessed as weight loss at 3.75 to 30 mg/kg, po; assay type: organism-based; conditions: in vivo, dose 3.75-30 mg/kg
Procedure, shortened: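 SCID mice bearing VCaP xenografts dosed by oral gavage once daily for 21 days. Body weight and signs of toxicity monitored throughout.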

[5] = target: T1, Androgen receptor (Homo sapiens) (UniProt P10275); assay: Induction of androgen receptor degradation in human VCaP cells at 1 uM after 24 hrs by Western blotting analysis relative to control; assay type: cell-based
T1 sequence (whole entry): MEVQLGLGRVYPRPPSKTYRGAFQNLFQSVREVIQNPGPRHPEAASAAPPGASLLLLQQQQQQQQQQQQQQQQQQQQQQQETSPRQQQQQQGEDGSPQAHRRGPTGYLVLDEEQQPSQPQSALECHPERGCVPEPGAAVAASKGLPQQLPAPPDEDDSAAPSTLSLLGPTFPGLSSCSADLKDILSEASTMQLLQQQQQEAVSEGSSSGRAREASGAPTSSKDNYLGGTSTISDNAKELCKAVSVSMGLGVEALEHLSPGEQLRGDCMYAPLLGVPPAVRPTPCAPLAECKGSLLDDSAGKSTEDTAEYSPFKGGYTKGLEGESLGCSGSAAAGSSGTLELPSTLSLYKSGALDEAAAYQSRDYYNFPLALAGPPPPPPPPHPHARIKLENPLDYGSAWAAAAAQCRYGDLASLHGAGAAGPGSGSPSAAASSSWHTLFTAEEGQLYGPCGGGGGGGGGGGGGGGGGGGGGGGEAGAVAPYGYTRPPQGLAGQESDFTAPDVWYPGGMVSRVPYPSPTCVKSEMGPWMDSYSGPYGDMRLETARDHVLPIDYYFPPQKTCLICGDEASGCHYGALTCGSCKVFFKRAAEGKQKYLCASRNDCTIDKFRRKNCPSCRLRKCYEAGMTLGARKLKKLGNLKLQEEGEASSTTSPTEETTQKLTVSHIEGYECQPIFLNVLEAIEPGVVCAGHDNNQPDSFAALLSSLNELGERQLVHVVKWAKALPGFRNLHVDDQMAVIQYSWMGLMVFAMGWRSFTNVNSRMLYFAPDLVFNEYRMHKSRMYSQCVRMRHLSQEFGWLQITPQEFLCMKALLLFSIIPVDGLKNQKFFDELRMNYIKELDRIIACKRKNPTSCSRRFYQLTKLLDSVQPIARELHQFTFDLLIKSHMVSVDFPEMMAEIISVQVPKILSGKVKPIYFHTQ
Procedure, shortened: (§2)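 VCaP cells treated for 24 h at 10, 100 or 1000 nM. AR protein measured by Western blotting.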

[6] = Drug concentration in CB17 SCID mouse plasma xenografted with human VCaP cells at 12.5 mg/kg, po measured after 24 hrs by LC-MS/MS analysis; assay type: ADME, organism-based
Procedure, shortened: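 SCID mice bearing one VCaP tumour each given a single oral 12.5 mg/kg dose in 100% PEG200. Plasma and tumour tissue collected at 6 and 24 h, 3 mice per time point. Values are mean ± SD.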

[7] = Downregulation of KLK3 gene expression in human LNCaP cells at 10 nM incubated for 24 hrs by qRT-PCR analysis; assay type: functional
Procedure, shortened: (§3)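 LNCaP cells (RPMI 1640) or VCaP cells (DMEM Glutamax), both with 10% FBS, treated for 24 h. KLK3 mRNA measured by qRT-PCR and calculated by the comparative CT method against GAPDH and vehicle.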

[8] = Half life in ICR mouse at 2 mg/kg, iv measured upto 24 hrs by LC-MS/MS analysis; assay type: ADME, organism-based; conditions: in vivo
Procedure, shortened: (§4)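 Male ICR mice (2 mg/kg), male SD rats (1 mg/kg) or male Beagle dogs (1 mg/kg) given a single intravenous dose in 10% PEG400 + 90% PBS adjusted to pH 8.0 with NaOH.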

[9] = target: T1, Androgen receptor (Homo sapiens); assay: Induction of androgen receptor degradation in human VCaP cells at 0.01 uM after 24 hrs by Western blotting analysis relative to control; assay type: cell-based; procedure, shortened: as §2
VCaP [10] = assay: Induction of androgen receptor degradation in human VCaP cells at 100 nM pretreated with MLN4924 for 2 hrs followed by compound addition and 3 hrs by Western blot analysis; assay type: functional, cell-based; conditions: time 5.0 hrs; procedure, shortened: as §1
VCaP [11] = assay: Induction of androgen receptor degradation in human VCaP cells at 100 nM pretreated with MG132 for 2 hrs followed by compound addition and 3 hrs by Western blot analysis; assay type: functional, cell-based; conditions: time 5.0 hrs; procedure, shortened: as §1
[12] = AUC(0 to t) in Beagle dog at 1 mg/kg, iv measured upto 24 hrs by LC-MS/MS analysis; assay type: ADME, organism-based, Canis lupus familiaris; design: time < 24 hrs, dose 1 mg/kg, route iv; conditions: in vivo; procedure, shortened: as §4
LNCaP [13] = assay: Growth inhibition in human LNCaP cells incubated for 4 days by WST-8 assay relative to control; assay type: functional; conditions: time 4 day
Procedure, shortened: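 LNCaP cells grown in RPMI 1640 with 10% FBS, treated for 4 days. Viability read by WST-8 assay.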

[14] = Metabolic stability in dog hepatocytes assessed as half life at 1 uM measured upto 120 mins in presence of NADPH by LC-MS/MS analysis; assay type: ADME, cell-based, Canis lupus familiaris, Hepatocyte; conditions: 2 h
[15] = target: Voltage-gated inwardly rectifying potassium channel KCNH2 (Homo sapiens, UniProt Q12809); assay: Inhibition of human ERG expressed in HEK293 cells by whole cell patch clamp assay; assay type: toxicity, cell-based
Procedure, shortened: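 Manual whole-cell patch clamp at room temperature on HEK293 cells stably expressing hERG. Compound tested at 3 and 30 μM in duplicate; terfenadine as positive control.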

[16] = Downregulation of KLK3 gene expression in human VCaP cells at 30 nM incubated for 24 hrs by qRT-PCR analysis; assay type: functional; procedure, shortened: as §3
LNCaP [17] = assay: Downregulation of KLK3 gene expression in human LNCaP cells incubated for 24 hrs by qRT-PCR analysis; assay type: functional, cell-based; conditions: dose 0.03-30 nM; procedure, shortened: as §3
LNCaP [18] = assay: Growth inhibition in human LNCaP cells incubated for 4 days by WST-8 assay; assay type: functional, cell-based; conditions: 96 h
Androgen receptor = target: T2, Androgen receptor (Homo sapiens, UniProt P10275); assay: Induction of androgen receptor degradation in human VCaP cells incubated for 24 hrs by Western blot analysis; assay type: cell-based
T2 sequence (P10275 whole entry): T1 sequence (whole entry)

Voltage-gated inwardly rectifying potassium channel KCNH2, sequence (Q12809 whole entry): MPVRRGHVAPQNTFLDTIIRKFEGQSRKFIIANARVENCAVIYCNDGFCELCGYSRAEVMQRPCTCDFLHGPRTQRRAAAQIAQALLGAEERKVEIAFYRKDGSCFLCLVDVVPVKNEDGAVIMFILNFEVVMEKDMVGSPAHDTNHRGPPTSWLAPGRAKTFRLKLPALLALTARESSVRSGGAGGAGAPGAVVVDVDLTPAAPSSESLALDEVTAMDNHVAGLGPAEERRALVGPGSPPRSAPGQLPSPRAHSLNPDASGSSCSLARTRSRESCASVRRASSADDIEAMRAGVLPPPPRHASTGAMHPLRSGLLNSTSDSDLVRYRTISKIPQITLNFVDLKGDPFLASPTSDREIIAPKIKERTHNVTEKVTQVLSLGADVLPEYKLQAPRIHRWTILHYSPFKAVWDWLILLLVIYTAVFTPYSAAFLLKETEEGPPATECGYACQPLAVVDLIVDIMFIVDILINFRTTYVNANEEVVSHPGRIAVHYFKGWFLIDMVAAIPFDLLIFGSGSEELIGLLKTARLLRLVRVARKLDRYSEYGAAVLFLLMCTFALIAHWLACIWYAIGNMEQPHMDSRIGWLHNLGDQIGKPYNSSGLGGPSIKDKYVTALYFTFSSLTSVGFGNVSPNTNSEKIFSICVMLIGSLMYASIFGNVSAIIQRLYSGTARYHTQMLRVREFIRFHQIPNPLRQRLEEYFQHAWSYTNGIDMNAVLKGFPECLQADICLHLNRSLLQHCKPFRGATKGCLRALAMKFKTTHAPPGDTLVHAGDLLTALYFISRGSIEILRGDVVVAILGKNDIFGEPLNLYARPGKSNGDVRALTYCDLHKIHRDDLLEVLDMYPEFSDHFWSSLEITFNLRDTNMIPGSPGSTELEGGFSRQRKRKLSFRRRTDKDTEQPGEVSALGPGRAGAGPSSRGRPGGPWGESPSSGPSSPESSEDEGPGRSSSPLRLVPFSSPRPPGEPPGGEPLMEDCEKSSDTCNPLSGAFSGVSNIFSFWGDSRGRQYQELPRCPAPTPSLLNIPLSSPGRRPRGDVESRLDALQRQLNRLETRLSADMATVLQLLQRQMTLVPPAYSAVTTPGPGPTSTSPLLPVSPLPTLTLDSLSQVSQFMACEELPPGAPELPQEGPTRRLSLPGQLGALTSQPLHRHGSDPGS

## C[C@H]1CC2(CCN(c3ccc(C(=O)N4CCN(C5CN(c6ccc7c(c6)C(=O)N(C6CCC(=O)NC6=O)C7=O)C5)CC4)cc3)CC2)CN1c1ccc(C#N)c(Cl)c1 (stereo not given in full)
[1]
  AUCt: 4460 ng·h/mL
VCaP [2]
  Activity: inactive
[3]
  t1/2: > 2 h
Mus musculus
  Activity: Active
[4]
  Activity: < 5%
[5]
  Activity: > 95%
[6]
  concentration at 24 h: 742 ng/mL
[7]
  Activity: 79%
[8]
  t1/2: 5 h
[9]
  Activity: > 95%
VCaP [10]
  Activity: inactive
VCaP [11]
  Activity: inactive
[12]
  AUCt: 3240 ng·h/mL
LNCaP [13]
  Imax: 100%
[14]
  t1/2: > 2 h
[15]
  IC50: > 30000 nM
[16]
  Activity: 87%
LNCaP [17]
  Activity: Dose-Dependent Effect
LNCaP [18]
  IC50: 13 nM
Androgen receptor
  EC50: 0.6 nM
